Converted amounts (≈) assume the structure as drawn.
What was measured:
Plasmodium falciparum [1] = assay: Antimalarial activity against Plasmodium falciparum 3D7 after 72 hrs by MSF assay; assay type: functional, organism-based; settings: 3D7, 72 h
Plasmodium falciparum [2] = assay: Antimalarial activity against Plasmodium falciparum K1 after 72 hrs by MSF assay; assay type: functional, organism-based; settings: K1, 72 h
[3] = Permeability of the compound at 10 uM at pH 7.4 by PAMPA; assay type: ADME; settings: pH 7.4, 10 µM
Outline: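 PAMPA: diluted compound in system solution buffer at pH 7.4 was placed in the donor well over a GIT-lipid-painted membrane, with acceptor solution buffer in the acceptor well. The sandwich was stirred for 30 min with the aqueous boundary layer set to 40 μm. Triplicate.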

[4] = Solubility of the compound in PBS at 10 mM after 18 hrs by UV spectroscopic analysis; assay type: physicochemical
Mus musculus [5] = assay: Cmax in CD1 mouse at 20 mg/kg, po; assay type: ADME, organism-based; set-up: dose 20 mg/kg, route oral; settings: in vivo
Outline: (§1)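 Female CD-1 mice, 8 weeks old, were given a single oral gavage dose as a suspension in 0.5% methylcellulose in sterile water. Blood was taken from three mice per time point (5 min–24 hr) into K3EDTA and processed to plasma. After acetonitrile protein precipitation, samples were analysed by LC-MS/MS with a warfarin internal standard. Noncompartmental analysis used linear-up/log-down trapezoidal AUC and at least three non-zero concentrations after Tmax.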

Mus musculus [6] = assay: Cmax in CD1 mouse at 200 mg/kg, po; assay type: ADME, organism-based; set-up: dose 200 mg/kg, route oral; settings: in vivo; outline: as §1
Mus musculus [7] = assay: Tmax in CD1 mouse at 20 mg/kg, po; assay type: ADME, organism-based; set-up: dose 20 mg/kg, route oral; settings: in vivo; outline: as §1
Mus musculus [8] = assay: Tmax in CD1 mouse at 200 mg/kg, po; assay type: ADME, organism-based; set-up: dose 200 mg/kg, route oral; settings: in vivo; outline: as §1
Mus musculus [9] = assay: AUC (0 to infinity) in CD1 mouse at 20 mg/kg, po; assay type: ADME, organism-based, Plasma; set-up: time infinity, dose 20 mg/kg, route oral; settings: in vivo; outline: as §1
Mus musculus [10] = assay: AUC (0 to infinity) in CD1 mouse at 200 mg/kg, po; assay type: ADME, organism-based, Plasma; set-up: time infinity, dose 200 mg/kg, route oral; settings: in vivo; outline: as §1
[11] = Apparent volume of distribution during terminal phase in CD1 mouse at 20 mg/kg, po; assay type: ADME, organism-based; set-up: dose 20 mg/kg, route oral; settings: CD1, mouse, in vivo, read-out: Vz/F; outline: as §1
[12] = Apparent volume of distribution during terminal phase in CD1 mouse at 200 mg/kg, po; assay type: ADME, organism-based; set-up: dose 200 mg/kg, route oral; settings: in vivo, read-out: Vz/F; outline: as §1
HEK293 = assay: Cytotoxicity against human HEK293 cells at 25 uM after 72 hrs by celltiter-glo assay; assay type: cell-based; settings: hek293, 72 h
HepG2 = assay: Cytotoxicity against human HepG2 cells at 25 uM after 72 hrs by celltiter-glo assay; assay type: cell-based; settings: hepg2, 72 h
Raji = assay: Cytotoxicity against human Raji cells at 25 uM after 72 hrs by celltiter-glo assay; assay type: cell-based
BJ = assay: Cytotoxicity against human BJ cells at 25 uM after 72 hrs by celltiter-glo assay; assay type: cell-based
CYP2D6 [13] = target: T1, CYP2D6 (Homo sapiens, UniProt P10635); assay: Inhibition of CYP2D6 in human liver microsomes at 1 uM after 20 mins by LC-MS/MS analysis relative to control; values are per cent of control
CYP2D6 [14] = target: T1, CYP2D6; assay: Inhibition of CYP2D6 in human liver microsomes at 10 uM after 20 mins by LC-MS/MS analysis relative to control; values are per cent of control
Mus musculus [15] = assay: Cmax in CD1 mouse at 500 mg/kg, po; assay type: ADME, organism-based; set-up: dose 500 mg/kg, route oral; settings: in vivo; outline: as §1
Mus musculus [16] = assay: Tmax in CD1 mouse at 500 mg/kg, po; assay type: ADME, organism-based; set-up: dose 500 mg/kg, route oral; settings: in vivo; outline: as §1
Mus musculus [17] = assay: AUC (0 to infinity) in CD1 mouse at 500 mg/kg, po; assay type: ADME, organism-based, Plasma; set-up: time infinity, dose 500 mg/kg, route oral; settings: in vivo; outline: as §1
Mus musculus [18] = assay: Apparent volume of distribution during terminal phase in CD1 mouse at 500 mg/kg, po; assay type: ADME, organism-based; set-up: dose 500 mg/kg, route oral; settings: mouse, in vivo; outline: as §1
[19] = target: Voltage-gated inwardly rectifying potassium channel KCNH2 (Homo sapiens, UniProt Q12809); assay: Inhibition of human ERG by patch clamp assay
[20] = target: T2, ATP-sensitive inward rectifier potassium channel 11 (Homo sapiens, UniProt Q14654); assay: Inhibition of Kir6.2 by patch clamp assay
T2 sequence (Q14654 whole entry): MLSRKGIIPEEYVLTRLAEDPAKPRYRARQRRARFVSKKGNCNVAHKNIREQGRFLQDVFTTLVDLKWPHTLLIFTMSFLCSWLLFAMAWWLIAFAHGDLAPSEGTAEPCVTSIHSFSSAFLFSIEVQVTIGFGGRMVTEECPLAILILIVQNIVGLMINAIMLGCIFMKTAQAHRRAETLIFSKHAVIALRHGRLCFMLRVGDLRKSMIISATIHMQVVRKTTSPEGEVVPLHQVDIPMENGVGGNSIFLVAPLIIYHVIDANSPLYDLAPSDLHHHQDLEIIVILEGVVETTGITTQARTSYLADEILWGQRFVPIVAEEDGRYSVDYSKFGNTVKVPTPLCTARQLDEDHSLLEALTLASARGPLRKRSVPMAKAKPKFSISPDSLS

[21] = Intrinsic clearance in human liver microsomes at 2 mM; assay type: ADME, Microsome; settings: read-out: CLH
Plasmodium berghei [22] = assay: Antimalarial activity against Plasmodium berghei NK-65 infected in ICR mouse assessed as parasitemia level at 200 mg/kg, po administered day 3, 4 and 5 post infection measured up to day 30 by Geimsa staining; assay type: functional
Outline: (§2)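 Female Swiss outbred ICR mice, 15–20 g, given 1 X 10^6 P. berghei NK-65 infected red cells from donor mice in plasma at day 0 (modified Thompson's test). Patent infection confirmed by tail blood smear on day 3. Oral single daily doses in 0.5% HEC on days 3, 4, 5. Vehicle controls. Survival recorded daily to day 30. Parasitemia from Giemsa thin films on days 3, 6, 13, 20, 27, counting ≥1000 cells.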

hERG = assay: Therapeutic index, ratio of IC50 for human ERG to EC50 for Plasmodium falciparum K1; settings: read-out: Ratio IC50/EC50
[23] = Intrinsic clearance in […] mouse liver microsomes at 2 mM; assay type: ADME, Microsome; settings: read-out: CLH
Plasmodium berghei [24] = assay: Antimalarial activity against Plasmodium berghei NK-65 infected in ICR mouse assessed as parasitemia level at 100 mg/kg, po administered day 3, 4 and 5 post infection measured up to day 30 by Geimsa staining; assay type: functional; outline: as §2
Plasmodium berghei [25] = assay: Antimalarial activity against Plasmodium berghei NK-65 infected in ICR mouse assessed as survival rate at 100 mg/kg, po administered day 3, 4 and 5 post infection; assay type: functional; outline: as §2
Plasmodium berghei [26] = assay: Antimalarial activity against Plasmodium berghei NK-65 infected in ICR mouse assessed as survival rate at 200 mg/kg, po administered day 3, 4 and 5 post infection; assay type: functional; outline: as §2

T1 sequence (P10635 whole entry): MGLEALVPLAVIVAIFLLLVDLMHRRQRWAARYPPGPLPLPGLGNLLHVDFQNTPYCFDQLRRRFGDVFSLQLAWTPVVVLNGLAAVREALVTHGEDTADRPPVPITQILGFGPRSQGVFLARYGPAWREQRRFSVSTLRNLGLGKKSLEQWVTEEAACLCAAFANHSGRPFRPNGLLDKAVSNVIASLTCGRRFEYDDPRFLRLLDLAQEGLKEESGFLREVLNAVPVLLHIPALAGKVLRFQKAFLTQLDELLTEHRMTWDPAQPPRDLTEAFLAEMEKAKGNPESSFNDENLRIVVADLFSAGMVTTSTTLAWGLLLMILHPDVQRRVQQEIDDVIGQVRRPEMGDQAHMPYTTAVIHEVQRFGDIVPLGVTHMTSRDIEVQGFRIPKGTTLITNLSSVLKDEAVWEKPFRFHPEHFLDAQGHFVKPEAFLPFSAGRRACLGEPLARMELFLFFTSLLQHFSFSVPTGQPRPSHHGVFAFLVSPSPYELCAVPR
Sequence of Voltage-gated inwardly rectifying potassium channel KCNH2 (Q12809 whole entry): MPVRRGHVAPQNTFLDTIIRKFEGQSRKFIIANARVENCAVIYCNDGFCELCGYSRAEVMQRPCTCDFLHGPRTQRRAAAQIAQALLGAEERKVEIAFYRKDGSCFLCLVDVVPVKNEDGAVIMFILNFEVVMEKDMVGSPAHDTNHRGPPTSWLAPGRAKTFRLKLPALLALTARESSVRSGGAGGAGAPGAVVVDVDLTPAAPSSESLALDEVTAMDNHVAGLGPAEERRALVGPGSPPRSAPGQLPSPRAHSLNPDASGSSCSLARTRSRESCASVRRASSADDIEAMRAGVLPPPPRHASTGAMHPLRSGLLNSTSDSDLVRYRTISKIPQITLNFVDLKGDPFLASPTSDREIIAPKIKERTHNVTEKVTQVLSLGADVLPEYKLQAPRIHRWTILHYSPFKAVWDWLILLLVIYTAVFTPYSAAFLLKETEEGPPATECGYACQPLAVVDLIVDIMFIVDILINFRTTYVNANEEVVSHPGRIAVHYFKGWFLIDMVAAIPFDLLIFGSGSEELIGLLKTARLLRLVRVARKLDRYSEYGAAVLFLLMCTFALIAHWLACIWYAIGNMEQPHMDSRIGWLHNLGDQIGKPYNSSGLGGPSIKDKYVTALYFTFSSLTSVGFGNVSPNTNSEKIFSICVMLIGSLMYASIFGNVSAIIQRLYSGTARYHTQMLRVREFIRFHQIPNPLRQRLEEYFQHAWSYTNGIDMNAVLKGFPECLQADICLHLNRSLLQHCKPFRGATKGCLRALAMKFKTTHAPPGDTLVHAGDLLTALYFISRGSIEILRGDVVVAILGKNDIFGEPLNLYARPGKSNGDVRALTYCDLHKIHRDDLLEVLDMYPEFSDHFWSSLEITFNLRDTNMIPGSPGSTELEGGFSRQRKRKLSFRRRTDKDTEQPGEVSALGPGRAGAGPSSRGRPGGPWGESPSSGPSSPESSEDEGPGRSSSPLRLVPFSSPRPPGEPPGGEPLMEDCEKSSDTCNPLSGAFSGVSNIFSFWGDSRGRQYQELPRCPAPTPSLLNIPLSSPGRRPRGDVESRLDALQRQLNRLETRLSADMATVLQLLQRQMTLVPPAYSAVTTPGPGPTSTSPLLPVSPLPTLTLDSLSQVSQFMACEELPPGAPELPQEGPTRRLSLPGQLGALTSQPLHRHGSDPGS

EC50 (Plasmodium falciparum [1]) [nM]	EC50 (Plasmodium falciparum [2]) [nM]	permeability ([3]; BLD = below limit of detection)	AUC (Mus musculus [9]) [µM·h]	Vd/F [11] [L/kg]	SMILES	EC90 (Plasmodium falciparum [1]) [nM]	EC90 (Plasmodium falciparum [2]) [nM]	solubility at 18 h, 10000 µM [4] [µM]	Cmax (Mus musculus [5]) [nM]	Cmax (Mus musculus [6]) [nM]	Tmax (Mus musculus [7]) [h]	Tmax (Mus musculus [8]) [h]	AUC (Mus musculus [10]) [µM·h]	Vd/F [12] [L/kg]	Activity (HEK293)	Activity (HepG2)	Activity (Raji)	Activity (BJ)	% activity remaining at 20 min, 1 µM (CYP2D6 [13]) [%]	% activity remaining at 20 min, 10 µM (CYP2D6 [14]) [%]	also measured
1330	260	BLD	1.6	224	O=C(CCc1ccccc1)c1cc(F)ccc1OCC(O)CN1CCC(c2ccccc2)CC1 (configuration not stated)	2200	420	0.2 (≈ 0.0923 µg/mL)	434	481	1	1	3.75	982	Non-toxic	Non-toxic	Non-toxic	Non-toxic	73	34	
160	100	BLD	0.298	370	O=C(CCc1ccc(F)cc1)c1ccccc1OCC(O)CN1CCN(C(c2ccccc2)c2ccccc2)CC1 (configuration not stated)	450	210	0.6 (≈ 0.332 µg/mL)	92.4	1140	0.5	1	5.67	288	Non-toxic	Non-toxic	Non-toxic	Non-toxic	83	76	Cmax (Mus musculus [15]): 861 nM; Tmax (Mus musculus [16]): 0.5 h; AUC (Mus musculus [17]): 4.08 µM·h; Vz/F (Mus musculus [18]): 1758 L/kg

SMILES	EC50 (Plasmodium falciparum [1]) [nM]	EC50 (Plasmodium falciparum [2]) [nM]	permeability ([3]; BLD = below limit of detection)	AUC (Mus musculus [9]) [µM·h]	Vd/F [11] [L/kg]	EC90 (Plasmodium falciparum [1]) [nM]	EC90 (Plasmodium falciparum [2]) [nM]	solubility at 18 h, 10000 µM [4] [µM]	Cmax (Mus musculus [5]) [nM]	Cmax (Mus musculus [6]) [nM]	Tmax (Mus musculus [7]) [h]	Tmax (Mus musculus [8]) [h]	AUC (Mus musculus [10]) [µM·h]	Vd/F [12] [L/kg]	Activity (HEK293)	Activity (HepG2)	Activity (Raji)	Activity (BJ)	% activity remaining at 20 min, 1 µM (CYP2D6 [13]) [%]	% activity remaining at 20 min, 10 µM (CYP2D6 [14]) [%]	also measured
Cc1ccc(N2CCN(CC(O)COc3ccccc3C(=O)CCc3ccccc3)CC2)cc1 (configuration not stated)			BLD			1300	640	2.2 (≈ 1.01 µg/mL)	302	866	8	0.5	6.49	272	Non-toxic	Non-toxic	Non-toxic	Non-toxic	92	71	IC50 [19]: 4310 nM; IC50 [20]: > 5000 nM; CLint scaled [21]: 38 mL/min/kg
O=C(CCc1ccccc1)c1ccccc1OCC(O)CN1CCN(C(c2ccccc2)c2ccccc2)CC1 (configuration not stated)				0.249	318	90	100	0.1 (≈ 0.0535 µg/mL)	73.7	667	1	0.5	3.1	603	Non-toxic	Non-toxic	Non-toxic	Non-toxic	76	59	IC50 [19]: 2600 nM; Activity (Plasmodium berghei [22]): 55.3%; selectivity ratio (hERG): 26; permeability [3]: 2.3 ×10⁻⁶ cm/s; CLint scaled [23]: 70 mL/min/kg; Cmax (Mus musculus [15]): 598 nM; Tmax (Mus musculus [16]): 1 h; AUC (Mus musculus [17]): 3.37 µM·h; Vz/F (Mus musculus [18]): 2020 L/kg; Activity (Plasmodium berghei [24]): 53.6%; MST (Plasmodium berghei [25]): 7 days; MST (Plasmodium berghei [26]): 7 days

— ChEMBL document CHEMBL2157870 (J Med Chem, 2012)
